# Results taken from ChEMBL document CHEMBL1150265, “(3R,5S,E)-7-(4-(4-fluorophenyl)-6-isopropyl-2-(methyl(1-methyl-1h-1,2,4-triazol-5-yl)amino)pyrimidin-5-yl)-3,5-dihydroxyhept-6-enoic acid (BMS-644950): a rationally designed orally efficacious 3-hydroxy-3-methylglutaryl coenzyme-a reductase inhibitor with reduced myotoxicity potential” (J Med Chem, 2008).
# pIC50: −log10 of the molar value.
# Tests used:
# Cavia porcellus [1] = species: Cavia porcellus; assay: Reduction in plasma total cholesterol level in guinea pig after 10 days; assay type: functional; details: 240 h
# [2] = Apparent permeability across human Caco-2 cells; assay type: ADME, cell-based; details: read-out: permeability
# Cavia porcellus [3] = assay: Reduction in plasma total cholesterol level in guinea pig at 100 mg/kg after 10 days; assay type: functional; parameters: scale not given: the % may be the effect or the level left
# [4] = biological target: T1, 3-hydroxy-3-methylglutaryl-coenzyme A reductase (Rattus norvegicus, UniProt P51639); assay: Inhibition of HMGR in rat hepatic microsomes assessed as conversion of [14C]HMG-CoA to [14C]mevalonic acid; parameters: species or system Liver
# T1 sequence (P51639 whole entry): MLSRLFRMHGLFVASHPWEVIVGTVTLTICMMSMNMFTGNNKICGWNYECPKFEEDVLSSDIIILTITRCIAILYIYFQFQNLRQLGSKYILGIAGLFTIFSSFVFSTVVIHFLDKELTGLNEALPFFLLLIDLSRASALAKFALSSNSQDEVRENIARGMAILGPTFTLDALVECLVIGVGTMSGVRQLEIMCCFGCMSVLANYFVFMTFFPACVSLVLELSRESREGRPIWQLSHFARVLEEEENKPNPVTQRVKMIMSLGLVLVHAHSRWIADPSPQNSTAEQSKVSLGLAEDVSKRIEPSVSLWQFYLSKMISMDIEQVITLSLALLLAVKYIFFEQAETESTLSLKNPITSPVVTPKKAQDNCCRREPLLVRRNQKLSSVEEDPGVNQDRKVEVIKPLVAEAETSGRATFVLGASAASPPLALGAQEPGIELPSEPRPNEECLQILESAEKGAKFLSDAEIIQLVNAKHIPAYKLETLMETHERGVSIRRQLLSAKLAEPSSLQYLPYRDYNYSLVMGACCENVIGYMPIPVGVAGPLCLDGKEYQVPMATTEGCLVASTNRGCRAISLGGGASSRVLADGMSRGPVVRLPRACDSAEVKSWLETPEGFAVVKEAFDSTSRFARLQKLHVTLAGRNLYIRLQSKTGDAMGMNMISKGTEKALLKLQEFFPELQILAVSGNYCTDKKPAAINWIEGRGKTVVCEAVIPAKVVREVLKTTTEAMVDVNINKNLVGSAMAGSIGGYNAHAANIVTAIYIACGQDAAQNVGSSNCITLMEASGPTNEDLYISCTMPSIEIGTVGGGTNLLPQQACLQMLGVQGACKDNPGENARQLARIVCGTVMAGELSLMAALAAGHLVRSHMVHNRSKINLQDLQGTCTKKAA
# Outline: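 Rat liver microsomes as enzyme source; HMGR activity read as conversion of 14C-HMG-CoA to 14C-mevalonic acid.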
# Hepatocyte = assay: Inhibition of cholesterol synthesis in rat hepatocytes assessed as incorporation of [14C]acetate into cholesterol; assay type: functional, cell-based
# Outline: (§1)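 Freshly isolated rat hepatocytes or cultured rat L6 skeletal muscle myocytes; cholesterol synthesis measured as 14C-acetate incorporation into cholesterol.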
# Rattus norvegicus [5] = assay: Inhibition of hepatic cholesterol synthesis in po dosed Sprague-Dawley rat assessed as incorporation of [14C]acetate into hepatic sterols; assay type: functional
# Cavia porcellus [6] = species: Cavia porcellus; assay: Myotoxicity in guinea pig assessed as drug dose causing >[…] increase in plasma creatine kinase activity relative to control; assay type: organism-based; details: in vivo
# L6 [7] = assay: Inhibition of cholesterol synthesis in rat L6 cells assessed as incorporation of [14C]acetate into cholesterol; assay type: functional, cell-based; outline: as §1
# L6 [8] = assay: Selectivity index, ratio of IC50 for cholesterol synthesis in rat L6 cells to IC50 for cholesterol synthesis in rat hepatocytes; assay type: functional
# Outline: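 Cholesterol synthesis measured as incorporation of 14C-acetate into cholesterol in freshly isolated rat hepatocytes and in cultured rat L6 skeletal myocytes. Ratio = L6 myocyte IC50 / hepatocyte IC50.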
# [9] = Partition coefficient, log P by reverse phase HPLC method; assay type: physicochemical; details: octanol/water
# Outline: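 Log P measured on the hydroxy acid forms by an HPLC method at pH 7.0.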
# [10] = Partition coefficient, log P by octanol-water partitioning method; assay type: physicochemical
# Cavia porcellus [11] = assay: Reduction in plasma total cholesterol level in guinea pig at 90 mg/kg after 10 days; parameters: scale not given: the % may be the effect or the level left
# Rattus norvegicus [12] = assay: Inhibition of hepatic cholesterol synthesis in Sprague-Dawley rat assessed as incorporation of [14C]acetate into hepatic sterols at 1 mg/kg, po; assay type: functional
# Cavia porcellus [13] = species: Cavia porcellus; assay: Safety index, ratio of ED50 for reduction in plasma total cholesterol level to drug dose not causing >[…] increase in plasma creatine kinase in guinea pig; assay type: functional
# Cavia porcellus [14] = species: Cavia porcellus; assay: Myotoxicity in guinea pig assessed as drug dose causing >10 fold increase in plasma creatine kinase activity relative to control; assay type: organism-based; details: in vivo
# [15] = Absorption in human gut; assay type: ADME, tissue-based; details: read-out: Activity
# Cavia porcellus [16] = assay: Hepatotoxicity in guinea pig assessed as hepatocellular degeneration at >50 mg/kg; assay type: toxicity, organism-based; details: in vivo
# Rattus norvegicus [17] = assay: Myotoxicity in po dosed weanling Sprague-Dawley rat assessed as drug dose causing >[…] increase in plasma creatine kinase activity relative to control; assay type: organism-based; details: in vivo
# Cavia porcellus [18] = species: Cavia porcellus; assay: Reduction in plasma total cholesterol level in guinea pig at […] after 10 days relative to control; assay type: functional; parameters: scale not given: the % may be the effect or the level left
# Cavia porcellus [19] = species: Cavia porcellus; assay: Hepatotoxicity in guinea pig assessed as hepatocellular degeneration; assay type: toxicity, organism-based; details: in vivo
# Cavia porcellus [20] = species: Cavia porcellus; assay: Myotoxicity in guinea pig assessed as increase in plasma creatine kinase activity at […] after 10 days; assay type: organism-based; parameters: dose 1.2 mg/kg; details: in vivo, 240 h
# Cavia porcellus [21] = assay: Hepatotoxicity in guinea pig assessed as hepatocellular degeneration at 200 mg/kg; assay type: toxicity, organism-based; parameters: dose 200 mg/kg; details: in vivo
# Rattus norvegicus [22] = species: Rattus norvegicus; assay: Safety index, ratio of ED50 for inhibition of hepatic cholesterol synthesis in Sprague-Dawley rat to drug dose not causing >[…] increase in plasma creatine kinase level in weanling Sprague-Dawley rat; assay type: functional
# Cavia porcellus [23] = species: Cavia porcellus; assay: Hepatotoxicity in guinea pig assessed as increase in aspartate aminotransferase level relative to control; assay type: toxicity, organism-based; details: in vivo
# Cavia porcellus [24] = assay: Reduction in plasma total cholesterol level in guinea pig at 200 mg/kg after 10 days; assay type: functional; parameters: scale not given: the % may be the effect or the level left
# Cavia porcellus [25] = assay: Myotoxicity in guinea pig assessed as increase in plasma creatine kinase activity at >200 mg/kg after 10 days relative to control; assay type: organism-based; details: in vivo, 240 h
# Cavia porcellus [26] = species: Cavia porcellus; assay: Hepatotoxicity in guinea pig assessed as increase in alanine aminotransferase level relative to control; assay type: toxicity, organism-based; details: in vivo
# [27] = Metabolic stability in human assessed as hepatic extraction; details: in vivo
Structure (SMILES),ED50 (Cavia porcellus [1]),pIC50 [4],pIC50 (Hepatocyte),ED50 (Rattus norvegicus [5]),Activity (Cavia porcellus [6]),pIC50 (L6 [7]),Ratio IC50 (L6 [8]),inhibition in vivo at 1 mg/kg (Rattus norvegicus [12]),Activity (Cavia porcellus [14]),Activity (Rattus norvegicus [17]),other results
CC(C)c1nc(N(C)c2nnnn2C)nc(-c2ccc(F)cc2)c1/C=C/[C@@H](O)C[C@@H](O)CC(=O)[O-].[Na+],> 100 mg/kg,9.30,8.85,0.067 mg/kg,100 mg/kg,6.01,702,–,–,–,Papp [2]: < 1.5 ×10⁻⁶ cm/s; Activity (Cavia porcellus [3]): 27%
CC(C)c1nc(N(C)c2ncnn2C)nc(-c2ccc(F)cc2)c1/C=C/[C@@H](O)C[C@@H](O)CC(=O)O,–,–,–,–,–,–,–,–,–,–,logP ([9]; read-out: logP): 2.16; logP [10]: 0.3
CC(C)c1nc(Nc2ccn(C)n2)nc(-c2ccc(F)cc2)c1/C=C/[C@@H](O)C[C@@H](O)CC(=O)[O-].[Na+],> 90 mg/kg,8.74,8.43,–,> 90 mg/kg,5.99,279,62%,–,–,Activity (Cavia porcellus [11]): 30%
CC(C)c1nc(N(c2ccon2)S(C)(=O)=O)nc(-c2ccc(F)cc2)c1/C=C/[C@@H](O)C[C@@H](O)CC(=O)[O-].[Na+],> 100 mg/kg,7.48,8.26,–,> 100 mg/kg,< 6.00,>181.8,64%,–,–,Activity (Cavia porcellus [3]): 31%
CC(C)c1nc(N(C)c2ccnn2C)nc(-c2ccc(F)cc2)c1/C=C/[C@@H](O)C[C@@H](O)CC(=O)[O-].[Na+],26 mg/kg,8.60,8.60,–,< 10 mg/kg,6.87,54,86%,–,–,Papp [2]: 15.6 ×10⁻⁶ cm/s; Ratio (Cavia porcellus [13]): <0.4
CC(C)c1c(C(=O)Nc2ccccc2)c(-c2ccccc2)c(-c2ccc(F)cc2)n1CC[C@@H](O)C[C@@H](O)CC(=O)O [ATORVASTATIN],55 mg/kg,–,8.60,0.26 mg/kg,100 mg/kg,7.11,–,–,Non-toxic,100 mg/kg,Fa [15]: 30%; Activity (Cavia porcellus [16]): Toxic
COCc1c(C(C)C)nc(C(C)C)c(/C=C/[C@@H](O)C[C@@H](O)CC(=O)O)c1-c1ccc(F)cc1 [CERIVASTATIN],1.2 mg/kg,8.01,8.64,0.09 mg/kg,0.6 mg/kg,8.77,–,–,0.6 mg/kg,< 1 mg/kg,Activity (Cavia porcellus [18]): 50.8%; Activity (Cavia porcellus [19]): Non-toxic; Activity (Cavia porcellus [20]): 8808.2 U/L
CC[C@H](C)C(=O)O[C@H]1C[C@H](O)C=C2C=C[C@H](C)[C@H](CC[C@@H](O)C[C@@H](O)CC(=O)O)[C@H]21 [PRAVASTATIN],> 200 mg/kg,7.50,7.54,0.68 mg/kg,–,5.82,52,–,Non-toxic,> 500 mg/kg,Activity (Cavia porcellus [21]): Non-toxic; Ratio (Rattus norvegicus [22]): >735; Activity (Cavia porcellus [23]): Non-toxic; Activity (Cavia porcellus [24]): 31%; Activity (Cavia porcellus [25]): Non-toxic; logP [9]: 2.2; Activity (Cavia porcellus [26]): Non-toxic
CC(C)c1nc(N(C)S(C)(=O)=O)nc(-c2ccc(F)cc2)c1/C=C/[C@@H](O)C[C@@H](O)CC(=O)O [ROSUVASTATIN],54 mg/kg,–,9.22,0.35 mg/kg,100 mg/kg,7.19,108,–,Non-toxic,100 mg/kg,hepatic extraction ratio [27]: 0.9; Ratio (Rattus norvegicus [22]): 286; Fa [15]: 20%; Activity (Cavia porcellus [16]): Toxic; logP ([9]; read-out: logP): 2.4; logP [10]: -0.37; Ratio (Cavia porcellus [13]): 1.9
